Rows were chosen to be rich in hits. Some 1.3% of all compounds tested hit in one or more screens of this group.
Lipid droplet: modulators of hepatic lipid droplet formation. AML12 mouse hepatocytes, oleate lipid droplets, BODIPY imaging. inhibition, % at 6.5 µM. actives 0.4% (n = 240,000);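 active = lipid droplet intensity inhibited by at least 50%, with more than 500 cells counted; inconclusive = wells with under 300 cells, treated as cytotoxic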
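Material: mouse AML12 hepatocyte cell line, fixed after treatment; Timing: compound with oleate, overnight; Technique: high-content imaging of BODIPY-stained droplets and DAPI nuclei; Probe or stimulus: oleate, 100 µM final; Dosing: compound at 6.5 µM only.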
TAG inh: inhibitors of triacylglycerol accumulation; H9c2 cells, Nile Red lipid (TAG) fluorescence; cells loaded with 200 µM oleic acid; inhibition, % at 12.5 µM; actives 0.66% (n = 230,000); AID 651582;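 active = pattern-corrected inhibition of lipid staining of at least 50% with the nuclear-stain viability signal not falling by more than 50%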
GSK3beta inhib: inhibitors of human GSK3beta kinase; P49841; actives 0.038% (n = 300,000); activity score (negative = inhibition), % at 10 µM; GST-GSK3beta kinase, ADP-Glo luminescence, 60 min; stronger effect = lower value;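 active = more than half of replicate wells score below -50%, meaning over 50% inhibition versus plate controls; inconclusive = some replicates but at most half score below -50%; inactive = no replicate scores below -50%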
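Test system – GST-tagged human GSK3beta kinase, cell-free · Incubation – 60 min enzyme reaction, room temperature · Signal – ADP-Glo luminescence · Also added – peptide substrate and ATP at 25 µM · Controls – DMSO neutral wells and GW8510 at 20 µM as positive · Buffer or medium – Tris/MgCl2 kinase buffer · Measure – Luminescence-derived activity versus plate DMSO and GW8510 wells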
LANA-H2B inh: blocks KSHV LANA binding to histone H2A/H2B; Q9QR71; AID 2629; inhibition, % (test concentration not listed); actives 0.6% (n = 320,000); cell-free LANA-H2A/H2B peptide, fluorescence polarization; in the data active = inhibition mostly above about 10%, no sharp cut-off; inactive = mostly below about 6.7%
STK33 kinase inh: blocks human STK33 kinase activity; Q9BYT3; purified STK33, MBP phosphorylation, ADP-Glo luminescence; inhibition, % at 10 µM; actives 0.073% (n = 320,000); AID 2661;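 active = inhibition at or above 25%, using the most active replicate where run in duplicate; inactive = inhibition below 25%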
GSK3A inh: human GSK-3 alpha kinase inhibition. P49840. ADP-Glo luminescence, 60 min. inhibition, % at 10 µM. actives 0.1% (n = 320,000);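 active = more than half of replicates show inhibition above 20%; inconclusive = some but at most half of replicates above 20% inhibition; inactive = no replicate shows inhibition above 20%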;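 note: GST-tagged GSK-3 alpha with peptide substrate and 25 µM ATP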
Target sequence (P49840 whole entry, looked up): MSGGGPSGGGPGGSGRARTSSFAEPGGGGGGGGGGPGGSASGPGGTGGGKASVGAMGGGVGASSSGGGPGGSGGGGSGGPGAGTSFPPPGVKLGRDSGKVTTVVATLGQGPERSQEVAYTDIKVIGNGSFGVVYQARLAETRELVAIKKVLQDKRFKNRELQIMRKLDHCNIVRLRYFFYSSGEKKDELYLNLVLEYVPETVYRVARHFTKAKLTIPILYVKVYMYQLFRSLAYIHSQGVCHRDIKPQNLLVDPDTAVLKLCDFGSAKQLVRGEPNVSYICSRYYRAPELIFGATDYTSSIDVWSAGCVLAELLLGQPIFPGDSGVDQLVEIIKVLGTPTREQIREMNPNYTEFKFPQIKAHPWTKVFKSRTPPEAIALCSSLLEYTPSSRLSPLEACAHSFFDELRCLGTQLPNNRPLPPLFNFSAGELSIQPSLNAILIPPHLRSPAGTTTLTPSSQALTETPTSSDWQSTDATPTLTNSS
Each line names hits and unclear results; the compound was inactive in the other large screens; ! = a repeat was not active.

COc1ccc(-c2cc(C3CC3)nc3sc(C#N)c(N)c23)cc1	none
C[C@H]1COC(=O)[C@H](CC(=O)OC(C)(C)C)C/C=C\C[C@@H](CC(=O)NCCO)C(=O)N1	none (no result: Lipid droplet, GSK3beta inhib)
C=CCNc1nc(N)c([N+](=O)[O-])c(Nc2ccccc2OC)n1	none (no result: TAG inh)
Cc1ccc(C(=O)NCCN(C)C)cc1C	none
Cc1ccc(NC(=O)CSc2nc(N)cc(N)n2)cc1S(=O)(=O)N1CCOCC1	LANA-H2B inh 19
COc1ccccc1N(C(=O)CCl)c1cn(C(C)=O)c2ccccc12	TAG inh 74
COc1cc(C(=O)NC2CCN(C)CC2)ccc1Nc1ncc2c(n1)N(Cc1ccccc1)CCC(=O)N2C	TAG inh 87.4 (no result: Lipid droplet, GSK3beta inhib, LANA-H2B inh, STK33 kinase inh, GSK3A inh)
Cc1cnc(C(=O)Nc2cc(S(=O)(=O)N3CCOCC3)ccc2N2CCN(C)CC2)cn1	none (no result: TAG inh)
CC1CCCC(C)N1C(=O)COC(=O)C12CC3CC(CC(Cl)(C3)C1)C2 (centres undefined)	LANA-H2B inh 17.1 (no result: Lipid droplet, GSK3beta inhib)
COC(=O)CN1C(=O)C(O)(CC(=O)c2ccc(C)cc2)c2ccccc21 (centres undefined)	none
CCOC(=O)c1ccc(NC(=S)N(CCCN2CCCC(C)C2)Cc2cccs2)cc1 (centres undefined)	none
CC(C)(C)c1cc(NC(=O)CSc2nnc(NCc3ccccc3)s2)n(-c2ccccc2)n1	none (no result: TAG inh)
CCOC(=O)C1CCCN(C(=O)C2c3ccccc3Oc3ccccc32)C1 (centres undefined)	LANA-H2B inh 70.6 (no result: TAG inh)
C=CCn1c(N)c(C(=O)Nc2cccc(C)c2)c2nc3ccccc3nc21	none (no result: Lipid droplet)
COc1ccc(CC(=O)NCc2ccc(-n3cccc3)cc2)cc1OC	none (no result: TAG inh)
Cc1ccc2c(c1)c1c(n2CC(O)CNC2CCCC2)CCCC1 (centres undefined)	TAG inh 99
COc1ccc(CCNC(=O)c2cccn2C)cc1	LANA-H2B inh 29.9
O=C(CN1CCN(c2cccc(Cl)c2)CC1)NC1CCCc2ccccc21 (centres undefined)	LANA-H2B inh 20 (no result: TAG inh)
Cc1ccc(N(CC(N)=O)C2SC(=O)NC2=O)cc1 (centres undefined)	LANA-H2B inh 22 (no result: Lipid droplet, TAG inh)
Nc1nc(NCCc2ccccc2)nc(NCCO)c1[N+](=O)[O-]	GSK3A inh 93 (no result: TAG inh)
CCC(=O)NC(c1ccc(Cl)cc1Cl)c1ccc2cccnc2c1O (centres undefined)	TAG inh 55
CNC(=O)COC(=O)c1cc(F)c(F)cc1Cl	LANA-H2B inh 20 (no result: Lipid droplet)
COC(=O)CN(c1ccc(OC)cc1)S(=O)(=O)c1ccc(OC)c(OC)c1	none
COc1ccc(Cl)cc1C(=O)N1CCN(Cc2ccc3c(c2)OCO3)CC1	LANA-H2B inh 14.3 (no result: Lipid droplet)
CCCCN(C(=O)CSc1nnc(-c2ccccc2OC)n1C)c1c(N)n(Cc2ccccc2)c(=O)[nH]c1=O	LANA-H2B inh active (no result: TAG inh)
C[C@H](CO)N1C[C@H](C)[C@@H](CN(C)S(=O)(=O)c2ccc(F)cc2)Oc2c(NC(=O)c3ccncc3)cccc2C1=O	none (no result: Lipid droplet, GSK3beta inhib, LANA-H2B inh, STK33 kinase inh, GSK3A inh)
O=C(Nc1nnc(SCc2ccc(F)cc2)s1)C1CC(=O)N(Cc2ccccc2)C1 (centres undefined)	none (no result: TAG inh)
O=C(O)c1cc2ccccc2c2c1C(=O)c1ccccc1-2	none (no result: Lipid droplet, GSK3beta inhib, LANA-H2B inh, STK33 kinase inh, GSK3A inh)
CN(C(=O)CCN1C(=O)S/C(=C\c2ccccc2)C1=O)C1CCS(=O)(=O)C1 (centres undefined)	LANA-H2B inh 18 (no result: TAG inh)
CC(=O)Nc1ccc(NC(=O)C(C)Sc2nnc(C3CC3)n2-c2ccccc2)cc1 (centres undefined)	none (no result: Lipid droplet, GSK3beta inhib, LANA-H2B inh, STK33 kinase inh, GSK3A inh)
Cc1cc(NC(=O)Cn2nc(C(=O)O)c3ccccc3c2=O)ccc1Br	none (no result: TAG inh)
Nc1ccc2nc(-c3ccccn3)[nH]c2c1	none (no result: TAG inh)
Nc1nc(-c2ccccc2)c(-c2ccccc2)o1	LANA-H2B inh 28.9
O=C(Cc1ccccc1)N/N=C/c1cccnc1	none (no result: Lipid droplet, TAG inh)
COC(=O)c1ccc2c(c1)C(C)(C)C(/C=C/c1ccc(OC)c(OC)c1OC)=[N+]2C	none (no result: Lipid droplet)
CCOCCCn1c(=NC(=O)c2cccs2)c(C#N)cc2c(=O)n3ccccc3nc21	LANA-H2B inh 35
CN1CCC(=O)N([C@H](CN=[N+]=[N-])c2ccccc2)CC1	none
C[C@H]1CN([C@@H](C)CO)C(=O)c2cccc(NC(=O)c3cnccn3)c2O[C@@H]1CN(C)S(=O)(=O)c1ccc(F)cc1	GSK3A inh 55.4 (no result: Lipid droplet, GSK3beta inhib)
CCCCn1c(N)c(N(CCC(C)C)C(=O)c2ccc3ccccc3c2)c(=O)[nH]c1=O	LANA-H2B inh 32 (no result: Lipid droplet, GSK3beta inhib)
C=CCNC(=S)Nc1ccc(Br)cc1F	LANA-H2B inh 13 (no result: GSK3A inh)
CCOC(=O)C1=C(C)NC(=O)NC1C1CC=CCC1 (centres undefined)	none
CCN1C(=O)CC(c2ccccc2)N(C2CCCC2)c2nc(Nc3ccc(C(=O)NC4CCN(C)CC4)cc3OC)ncc21 (centres undefined)	STK33 kinase inh 47.5 (no result: Lipid droplet, GSK3beta inhib)
C[C@H]1CCC[C@]2(O[C@@H](CCO)C[C@H](O)[C@H]2O)O1	none
Cn1c(=O)c(NCCc2ccccc2)c2c3c(cccc31)C(=O)c1ccccc1-2	LANA-H2B inh 128 (no result: TAG inh)
Cn1nc(C(F)(F)F)c(-c2cccc(C(F)(F)F)c2)c1NC(=O)c1ccco1	none
Cc1ccc(-c2nnn(CC(=O)Nc3ccc4nn(-c5ccccc5)nc4c3)n2)o1	none (no result: Lipid droplet)
COc1ccc(NC(=O)CN(C)C(=O)c2ccccc2SCC(=O)N2CCCC2)cc1	LANA-H2B inh 18.6 (no result: Lipid droplet)
Cc1ccccc1C(=O)NNC(=O)c1ccc2nc[nH]c2c1	none (no result: Lipid droplet)
CCCCS(=O)(=O)N1CCN(S(=O)(=O)c2cccs2)CC1	none
Cc1ccc(C)c(Sc2ccc(NC(=O)CCl)cc2)c1	none (no result: TAG inh)
CCc1nc2ccccc2[nH]c1=O	LANA-H2B inh 27
COc1ccc(CCN2CN(S(=O)(=O)c3ccccc3)c3nc4ccccc4nc32)cc1	none (no result: TAG inh)
CCOC(=O)C1=C(C)C/C(=N\NC(=O)c2ccccc2O)CC1	LANA-H2B inh 17
Cc1ccccc1OCC(=O)OCC(=O)NCc1ccco1	none (no result: Lipid droplet)
C/C=C/Cn1c(SCc2ccc(Cl)cc2)nc2c1c(=O)[nH]c(=O)n2C	STK33 kinase inh 29 (no result: Lipid droplet)
CCC(C)NS(=O)(=O)c1ccc(OCC(=O)Nc2ccc3c(c2)OCCO3)cc1 (centres undefined)	none (no result: Lipid droplet, TAG inh)
CC1Sc2ccc(S(=O)(=O)CCC(=O)N3CCN(c4cccc(Cl)c4)CC3)cc2NC1=O (centres undefined)	LANA-H2B inh 30 (no result: TAG inh)
O=C(Nc1ccccc1C(=O)Nc1ccccc1)c1ccco1	none (no result: TAG inh)
O=C(COc1ccc(Cl)cc1)NNC(=O)c1ccncc1	LANA-H2B inh 39 (no result: Lipid droplet, GSK3beta inhib)
CCCC1=C(C(=O)OCC)C(c2cccs2)n2ncnc2N1 (centres undefined)	GSK3A inh 61
CC(=O)n1cc(N(C(=O)CCl)c2ccc(Cl)cc2)c2ccccc21	TAG inh 67
